Only some compounds are listed: those with a hit (about 6.7% of all), similar ones and a draw of the others.
T cruzi repl: inhibitors of intracellular T. cruzi growth, primary screen, luminescence, NIH3T3 host cells. T. cruzi beta-gal in NIH3T3, 90 h. inhibition, % (test concentration not listed). 300,000 compounds, 1.4% hits. AID 1885, 2009;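 active = mean inhibition across valid replicates above about 55%, limit read from the data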;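 also: signal also drops with host cell toxicity which is not excluded here; 0% = plate median of DMSO wells and 100% = zero luminescence signal; higher percent means less beta-gal luminescence so fewer parasites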
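Assay system: NIH/3T3 fibroblasts plus reporter T. cruzi. Amount: NIH/3T3 cells, 5,000 per well. Buffer or medium: DMEM, 2% fetal bovine serum. Doses: compound pinned at 50 nL/well, DMSO. Schedule: ≥90 h infection period, 3 h prior cell attachment. Signal: luminescent β-galactosidase signal after 60 min lysis. Read-out: parasite load inhibition, %.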
CSC inhib: cancer stem cell viability inhibitors, primary screen, luminescence; inhibition, % at 7.5 µM; 300,000 compounds, 1.1% hits; cancer stem cell-like cells viability; AID 2717, 2010; in the data active = inhibition above about 75%; tested in HMLE shEcad cells
CHOP inh: inhibitors of CHOP promoter induction, primary screen, cell-based, unfolded protein response, luciferase reporter | CHO-K1 CHOP-promoter luciferase, tunicamycin-induced, 15-18 h | inhibition, % at 10 µM | 220,000 compounds, 3.8% hits | AID 2732, 2010;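 active = compounds that reduced the stress-induced luciferase reporter signal by more than about 70% of percent inhibition, limit read from the data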;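 also: 0% = tunicamycin plus vehicle and 100% = wells without tunicamycin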
NR3A LBD binder: binders of NR3A ligand-binding domain, primary screen, biophysical, differential scanning fluorimetry, uHTS; Glutamate receptor ionotropic, NMDA 3A (GRIN3A) ligand-binding domain; NR3A LBD differential scanning fluorimetry, Tm shift; 0% = protein alone, 100% = glycine-bound protein; Tm shift relative to glycine control, % at 25 µM; 340,000 compounds, 2.5% hits;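 active = melting temperature shift of at least 10% of the positive control shift, at one fixed dose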
Beta cell apopt: inhibitors of cytokine-induced beta cell apoptosis, primary screen, luminescence. INS-1E cytokine-induced death, ATP luminescence, 48 h; percent of positive-control rescue, neutral wells zero. protection from apoptosis, % (concentration not given with the values). 300,000 compounds, 0.8% hits;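 active = Every replicate reaches about 75%, or at least half do and their mean reaches it too, limit read from the data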;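 also: 0% = cytokine-treated negative control wells and 100% = positive control rescue; higher means more ATP so stronger rescue from cytokine killing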
PREPL inhibitor: PREPL enzyme inhibitors, primary screen, biochemical, fluorescence polarization; 320,000 compounds, 0.68% hits; recombinant PREPL, fluorescence polarization activity-based probe; Prolyl endopeptidase-like (Homo sapiens), Q4J6C6; inhibition, % at 5.96 µM; in the data active = inhibition above about 43%;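 also: 0% = enzyme with DMSO and 100% = wells lacking enzyme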
Target sequence (Q4J6C6 whole entry, looked up): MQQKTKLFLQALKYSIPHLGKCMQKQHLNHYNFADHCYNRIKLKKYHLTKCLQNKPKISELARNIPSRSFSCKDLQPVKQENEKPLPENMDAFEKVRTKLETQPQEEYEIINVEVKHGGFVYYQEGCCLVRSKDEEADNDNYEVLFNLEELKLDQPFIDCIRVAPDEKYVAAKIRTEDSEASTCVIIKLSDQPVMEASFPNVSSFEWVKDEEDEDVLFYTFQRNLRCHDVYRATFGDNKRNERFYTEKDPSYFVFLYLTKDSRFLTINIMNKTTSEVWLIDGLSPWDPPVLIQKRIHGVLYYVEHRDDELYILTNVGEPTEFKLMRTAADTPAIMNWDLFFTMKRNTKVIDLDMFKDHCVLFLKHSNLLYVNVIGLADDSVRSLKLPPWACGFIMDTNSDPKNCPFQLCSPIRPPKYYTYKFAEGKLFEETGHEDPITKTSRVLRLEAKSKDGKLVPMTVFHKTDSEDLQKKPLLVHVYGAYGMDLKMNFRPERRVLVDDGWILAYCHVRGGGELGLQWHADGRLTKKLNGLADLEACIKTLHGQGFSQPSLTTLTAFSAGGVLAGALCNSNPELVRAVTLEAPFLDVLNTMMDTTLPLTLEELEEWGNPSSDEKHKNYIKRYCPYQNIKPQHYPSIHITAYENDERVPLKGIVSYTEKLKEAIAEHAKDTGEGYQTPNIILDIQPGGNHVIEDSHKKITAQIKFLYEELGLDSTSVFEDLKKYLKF
* hit, by the source's call; ? = inconclusive; . = no result given.

SMILES	T cruzi repl	CSC inhib	CHOP inh	NR3A LBD binder	Beta cell apopt	PREPL inhibitor
COc1ccccc1-n1cnc2c(c1=O)c1nc3ccccc3nc1n2-c1ccc(C)c(C)c1	31	.	84*	-2	.	.
COc1ccc(/C=C2\CCc3ccccc3C2=O)cc1Cn1nc(C)cc1C	15	19	70*	5	9	34
O=C1CSC(=Nc2ccc(Cl)cc2)N1	-6	3	.	0	-3	3
COc1ccc([C@H]2CC(=O)C=C(c3cc(OC)ccc3OC)C2)cc1	.	53	.	1	5	14
COc1ccc(CN(C(=S)Nc2ccccc2)C2CC(=O)N(c3ccccc3)C2=O)cc1 (stereo unspecified)	23	17	2	37*	9	-17
CCCCCCSc1ncc(C#N)c(N)n1	-1	.	84*	0	-3	0
O=C(Nc1ccn(Cc2c(F)c(F)cc(F)c2F)n1)c1ccc(COc2ccccc2Cl)cc1	63*	14	46	-8	0	-5
O=C(Nc1cccnc1Cl)c1cc([N+](=O)[O-])ccc1Cl	66*	-2	-64	0	0	3
COc1ccc(-n2cnc(=S)[nH]c2=S)cc1	.	.	.	18*	.	.
Cc1ccc(OCC(=O)NNC(=O)c2cccnc2)cc1C	-7	7	-14	-1	0	8
COc1ccc(/C=N\NC(=O)c2ccccc2[N+](=O)[O-])cc1COc1c(F)c(F)c(F)c(F)c1F	11	32	.	10*	-5	-8
CCCCC(=O)OCC(=O)N1N=C(c2c[nH]c3ccccc23)C(O)C1c1ccc(OC)cc1 (stereo unspecified)	-15	3	.	30*	0	20
N#CC(=C(O)COC(=O)c1ccc2c(c1)OCCO2)c1nc2ccccc2[nH]1	.	.	.	-6	.	.
Cc1cc(C)cc(NC(=O)C2CCCN2/C=C/C(=O)C(F)(F)F)c1 (stereo unspecified)	-15	4	4	13*	-5	1
O=C1/C(=C/c2cccs2)N=C(c2cccs2)N1Nc1ccccc1	22	15	94*	-2	0	-23
O=C(COc1ccc(Cl)cc1)Nc1ncc([N+](=O)[O-])s1	-4	.	33	-4	.	.
CCOc1cc(/C=N/Nc2cccc(C(=O)O)c2)ccc1OC(=O)c1ccccc1	-17	.	92*	-2	.	.
Cc1c(-c2ccc(Br)cc2)nc2ccccn12	-3	-3	34	-2	7	-3
CCCc1ccc(OC(=O)c2ccc(O)cc2Cl)cc1	30	1	87*	16*	13	5
Cc1cc(=O)[nH]c(-n2nc(C)c(Oc3ccccc3O)c2C)n1	-16	18	-4	-2	.	5
CCCCN(CCCC)Cc1cc2ccccc2c2c1COC2	-8	-5	76*	-1	8	8
O=C(NC1CCCCC1)C(c1cc2c(cc1[N+](=O)[O-])OCO2)N1CCCCC1 (stereo unspecified)	13	2	33	.	-4	16
CC(Sc1ccccc1)C(=O)N/N=C/c1ccccc1 (stereo unspecified)	4	-4	.	0	.	-12
Cc1csc2c(N3CCN(S(=O)(=O)c4ccc(Cl)cc4)CC3)ncnc12	7	4	7	-1	-5	-70
C=C(CC[C@@H](O)C(C)(C)O)[C@H]1CC[C@]2(C)[C@@H]1CCC1[C@@]3(C)CC[C@H](O)C(C)(C)C3CC[C@]12C (stereo partly specified)	.	?	.	-2	-2	9
CCCCCCSc1cc(-c2nc3ccc(C)cn3c2NCCCC)ccc1OC	.	97*	.	-10	84*	23
CSc1cccc(NC(=O)C2CCCN(S(=O)(=O)c3ccc(F)cc3)C2)c1 (stereo unspecified)	0	.	41	-5	-5	-10
CC(C)[C@H](NS(=O)(=O)c1ccccc1)C(=O)Nc1nccs1	.	-10	.	-2	-5	4
COC(=O)[C@H](CC(C)C)NC(=O)Cn1cnc2c(NCc3ccccc3)ncnc21	.	.	.	0	.	.
CCOc1ccc2oc(=O)cc(CN3CCN(Cc4ccccc4)CC3)c2c1	58*	7	.	-1	-6	11
